From ChEMBL document CHEMBL2203272, “New fluorescent bile acids: synthesis, chemical characterization, and disastereoselective uptake by Caco-2 cells of 3-deoxy 3-NBD-amino deoxycholic and ursodeoxycholic acid” (Bioorg Med Chem, 2012)

Key:
[1] = test system: Caco-2; assay: Cellular uptake in human Caco2 cells at 10 uM at 4 degC by fluorescence assay; format: ADME, cell-based; settings: caco-2, 10 µM, TDE = time-dependent effect
In short: (§1)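 21-d polarised Caco-2 monolayers incubated with 10 μM in KRB (pH 7.4, 0.1% DMSO) at 37°C or 4°C. Sampled at 5, 10, 15, 30, 45, 60 and 90 min. Cells washed twice with ice-cold KRB and lysed in 1% Triton X-100. Lysate fluorescence read at ex 485/em 520 nm and normalised to BCA protein; mean ± SD, n = 3.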

[2] = test system: Caco-2; assay: Cellular uptake in human Caco2 cells at 10 uM at 37 degC by fluorescence assay; format: ADME, cell-based; settings: caco-2, 10 µM, TDE = time-dependent effect; in short: as §1
[3] = test system: Huh-7; assay: Cytotoxicity against human HuH7 cells assessed as cell viability at 1 to 100 uM up to 24 hrs by MTT assay; format: cell-based; settings: huh-7, 24 h
In short: (§2)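 HUH-7 and SKGT-4 cells exposed up to 100 μM for up to 24 h; viability by MTT assay.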

[4] = Cytotoxicity against human SKGT4 cells assessed as cell viability at 1 to 100 uM up to 24 hrs by MTT assay; format: cell-based; settings: skgt4, 24 h; in short: as §2
[5] = test system: Caco-2; assay: Cytotoxicity against human Caco2 cells assessed as cell viability at 1 to 100 uM up to 100 mins by MTT assay; format: cell-based; settings: caco-2, 100 min
In short: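 Caco-2 monolayers exposed to 1–100 μM for up to 100 min; viability by MTT assay.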

[6] = Stability of the compound in MeCN/phosphate buffer assessed as compound remaining at pH 7.4 measured for 24 hrs by HPLC analysis; format: physicochemical; settings: pH 7.4, 24 h
In short: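 Solution at 0.01 mg/ml (stock) in 2% MeCN/phosphate buffer pH 7.4, held at 37°C for 24 h and injected hourly. Analysed by C18 reversed-phase HPLC with MeCN/pH 2.5 phosphate buffer gradient, 1.0 ml/min, column 37°C, detection 346 nm; remaining compound followed by peak area.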

[7] = Cellular uptake in human Caco2 cells assessed as uptake rate at 1 to 100 uM at 4 to 37 degC after 20 mins by Eadie-Hofstee plot method; format: ADME, cell-based; settings: Caco-2 cells
In short: (§3)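 Caco-2 monolayers grown 21 d, exposed to 1–100 μM in bicarbonated Krebs-Ringer buffer (HEPES, pH 7.4, 0.1% DMSO) for 20 min at 37°C and 4°C. Washed twice with ice-cold KRB, lysed in 1% Triton X-100, fluorescence read at ex 485/em 520 nm and normalised to BCA protein. Active uptake = 37°C minus 4°C. Km/Vmax from Michaelis-Menten non-linear least squares fit, Eadie-Hofstee plot; n = 3.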

[8] = test system: Caco-2; assay: Cellular uptake in human Caco2 cells assessed as uptake rate measured per mg of protein at 1 to 100 uM at 4 to 37 degC after 20 mins by Eadie-Hofstee plot method; format: ADME, cell-based; settings: caco-2, 20 min; in short: as §3
[9] = test system: Caco-2; assay: Cellular uptake in human Caco2 cells at 4 to 37 degC after 20 mins by fluorescence assay; format: ADME, cell-based; settings: caco-2, 20 min
In short: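 Uptake into 21-d Caco-2 monolayers over 20 min at 37°C and 4°C, in KRB pH 7.4 with 0.1% DMSO. Monolayers washed with ice-cold KRB and solubilised in 1% Triton X-100. Fluorescence read at ex 485/em 520 nm with BCA protein normalisation. Active part taken as the 37°C minus 4°C difference; n = 3.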

[10] = test system: Caco-2; assay: Cellular uptake in human Caco2 cells at 10 uM at 4 to 37 degC after 90 mins by fluorescence assay; format: ADME, cell-based; settings: caco-2, 1.5 h
In short: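 Caco-2 grown 21 d on 24-well plates as polarised monolayers; compound at 10 μM in bicarbonated Krebs-Ringer buffer (HEPES, pH 7.4) with 0.1% DMSO, at 37°C or 4°C, sampled 5–90 min. Washed twice with ice-cold KRB, lysed in 1% Triton X-100, lysate fluorescence read at ex 485/em 520 nm, normalised to BCA protein. Active uptake = 37°C minus 4°C; mean ± SD, n = 3.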

SMILES | Drug uptake [1] | Drug uptake [2] | Activity [3] | Activity [4] | Activity [5] | Stability [6] | Km at 20 min, up to 100 µM [7] [µM] | Vmax [8] [nmol/min/mg] | Drug uptake [9] | Drug uptake [10]
C[C@H](CCC(=O)O)[C@H]1CC[C@H]2[C@@H]3[C@@H](O)C[C@@H]4C[C@@H](Nc5ccc([N+](=O)[O-])c6nonc56)CC[C@]4(C)[C@H]3CC[C@]12C | tde | tde | Non-toxic | Non-toxic | Non-toxic | Stable | – | – | – | –
C[C@H](CCC(=O)O)[C@H]1CC[C@H]2[C@@H]3CC[C@@H]4C[C@H](Nc5ccc([N+](=O)[O-])c6nonc56)CC[C@]4(C)[C@H]3C[C@H](O)[C@]12C | tde | tde | Non-toxic | Non-toxic | Non-toxic | – | 28.2 | 1.8 | Dose-dependent effect | –
O=[N+]([O-])c1ccc(NC2CCCCC2)c2nonc12 | – | – | – | – | – | – | – | – | Dose-dependent effect | Active
